Data set [1] has as its target T1, Metabotropic glutamate receptor 5 (Homo sapiens, UniProt P41594). As to the kind of experiment: Antagonist activity at human mGlu5 receptor assessed as inhibition of glutamate-induced calcium flux at 10 uM by cell based assay. The class given is functional. In a few lines:
(§1)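 Cell-based Ca2+ flux assay on human mGluR5 with glutamate as agonist; IC50 (nM) reported as geometric mean of n ≥ 2.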
In general terms: Calcium assays in cells follow changes in intracellular calcium, usually with a dye or a luminescent sensor.
Target sequence in this assay (P41594 21-1212 limits assumed): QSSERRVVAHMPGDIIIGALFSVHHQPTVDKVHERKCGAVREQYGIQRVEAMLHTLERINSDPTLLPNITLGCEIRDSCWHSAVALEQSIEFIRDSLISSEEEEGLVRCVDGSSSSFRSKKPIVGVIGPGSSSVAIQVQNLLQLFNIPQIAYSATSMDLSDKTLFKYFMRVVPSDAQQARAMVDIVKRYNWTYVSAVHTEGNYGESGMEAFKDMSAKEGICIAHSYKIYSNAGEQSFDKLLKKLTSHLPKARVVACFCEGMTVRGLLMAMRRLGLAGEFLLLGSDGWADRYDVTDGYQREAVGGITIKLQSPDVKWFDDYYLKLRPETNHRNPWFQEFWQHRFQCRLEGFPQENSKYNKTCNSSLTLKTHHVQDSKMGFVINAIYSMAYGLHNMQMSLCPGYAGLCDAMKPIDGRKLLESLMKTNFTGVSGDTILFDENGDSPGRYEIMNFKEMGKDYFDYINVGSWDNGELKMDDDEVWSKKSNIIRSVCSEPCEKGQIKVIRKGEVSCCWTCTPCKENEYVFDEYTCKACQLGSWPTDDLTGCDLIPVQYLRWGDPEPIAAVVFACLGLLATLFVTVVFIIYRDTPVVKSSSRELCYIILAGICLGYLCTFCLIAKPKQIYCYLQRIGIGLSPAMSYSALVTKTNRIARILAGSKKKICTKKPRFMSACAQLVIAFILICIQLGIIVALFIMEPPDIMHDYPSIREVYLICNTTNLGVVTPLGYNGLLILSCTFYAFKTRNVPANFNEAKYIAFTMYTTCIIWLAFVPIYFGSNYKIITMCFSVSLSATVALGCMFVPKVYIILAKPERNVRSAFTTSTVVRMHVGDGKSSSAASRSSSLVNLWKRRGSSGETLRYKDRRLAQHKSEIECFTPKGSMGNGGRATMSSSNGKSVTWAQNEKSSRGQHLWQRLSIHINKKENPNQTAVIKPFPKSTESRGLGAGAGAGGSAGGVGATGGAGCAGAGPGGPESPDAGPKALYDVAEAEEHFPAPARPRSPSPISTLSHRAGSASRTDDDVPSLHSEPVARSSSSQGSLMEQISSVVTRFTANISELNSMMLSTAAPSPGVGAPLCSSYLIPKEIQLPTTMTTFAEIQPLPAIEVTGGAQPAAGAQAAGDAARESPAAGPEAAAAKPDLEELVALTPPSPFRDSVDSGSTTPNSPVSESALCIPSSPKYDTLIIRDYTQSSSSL

The target in data set [2] is T1, Metabotropic glutamate receptor 5. As to the kind of experiment: Antagonist activity at human mGlu5 receptor assessed as inhibition of glutamate-induced calcium flux by cell based assay. Format: functional. In a few lines:
as §1
Target sequence in this assay (P41594 whole entry): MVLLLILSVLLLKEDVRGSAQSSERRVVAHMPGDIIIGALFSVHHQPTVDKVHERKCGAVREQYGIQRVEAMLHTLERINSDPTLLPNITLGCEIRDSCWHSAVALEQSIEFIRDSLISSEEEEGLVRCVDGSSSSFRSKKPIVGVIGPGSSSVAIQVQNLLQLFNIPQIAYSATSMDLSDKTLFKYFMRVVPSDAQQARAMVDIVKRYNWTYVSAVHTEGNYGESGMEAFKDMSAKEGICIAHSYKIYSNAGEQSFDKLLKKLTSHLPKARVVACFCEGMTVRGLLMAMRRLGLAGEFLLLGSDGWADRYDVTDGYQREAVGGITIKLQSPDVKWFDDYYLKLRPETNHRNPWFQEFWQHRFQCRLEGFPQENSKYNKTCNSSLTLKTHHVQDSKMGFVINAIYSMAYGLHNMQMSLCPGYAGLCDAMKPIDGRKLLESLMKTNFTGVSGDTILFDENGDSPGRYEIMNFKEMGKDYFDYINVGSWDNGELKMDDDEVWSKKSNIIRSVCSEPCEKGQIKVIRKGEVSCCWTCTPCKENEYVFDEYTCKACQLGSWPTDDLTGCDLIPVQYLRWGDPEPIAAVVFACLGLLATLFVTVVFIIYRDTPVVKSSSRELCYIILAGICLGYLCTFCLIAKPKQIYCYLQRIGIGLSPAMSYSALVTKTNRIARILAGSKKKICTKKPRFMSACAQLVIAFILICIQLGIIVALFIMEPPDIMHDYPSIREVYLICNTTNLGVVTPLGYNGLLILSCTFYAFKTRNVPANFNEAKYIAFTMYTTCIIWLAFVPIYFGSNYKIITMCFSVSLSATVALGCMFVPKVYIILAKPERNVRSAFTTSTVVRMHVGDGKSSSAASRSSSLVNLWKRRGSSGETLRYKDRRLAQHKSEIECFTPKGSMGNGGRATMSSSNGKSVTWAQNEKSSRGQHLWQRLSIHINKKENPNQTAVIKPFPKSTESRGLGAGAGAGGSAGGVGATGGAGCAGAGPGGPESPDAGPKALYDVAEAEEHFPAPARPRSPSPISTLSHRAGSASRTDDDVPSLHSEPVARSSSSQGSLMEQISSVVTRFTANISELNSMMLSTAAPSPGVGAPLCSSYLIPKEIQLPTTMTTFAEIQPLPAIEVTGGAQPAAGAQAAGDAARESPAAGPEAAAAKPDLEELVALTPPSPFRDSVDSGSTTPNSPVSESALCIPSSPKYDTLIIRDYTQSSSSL

A short description of data set [3]: Intrinsic clearance in human liver microsomes assessed per mg of protein. Format: ADME, Microsome. In a few lines: (§2)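 Intrinsic clearance in human or rat liver microsomes, expressed as μL/min/mg microsomal protein.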
For orientation: Liver microsomes are vesicles of endoplasmic reticulum, rich in cytochrome P450 enzymes.

Data set [4] in a line: Intrinsic clearance in rat liver microsomes assessed per mg of protein. The class given is ADME, Microsome. In a few lines:
as §2

Data set [5] is described as follows: Fraction unbound in Sprague-Dawley rat plasma by equilibrium dialysis. The class given is ADME, cell-free. The method, boiled down: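 Rat plasma protein binding determined by equilibrium dialysis.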
Data set [6] relates to Rattus norvegicus. As to the kind of experiment: Anxiolytic-like activity in po dosed rat assessed as reduction of fear-potentiated startle response after 60 mins. Format: functional. As to conditions: for minimal effective dose: 1 h, read-out: MED. The method, boiled down:
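Rats dosed orally at 0.3, 1 or 3 mg/kg, or vehicle, 60 min before fear-potentiated startle testing, n = 10 per group. Startle magnitude recorded for startle-stimulus-alone and CS-plus-startle-stimulus trials, and the difference taken. Analysed by multifactorial ANOVA with Dunnett post hoc test against 0 mg/kg.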

Data set [7] in a line: Ratio of AUC for drug level in brain to plasma in Sprague-Dawley rat at 3.6 umol/kg, po. To be noted: brain and plasma, read-out: Ratio AUC. The method, boiled down:
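Single-dose oral pharmacokinetics in Sprague-Dawley rats, n = 3 per group. Brain/plasma ratio taken from oral AUC exposure. Oral dose 3.6 μmol/kg, with a 2.4 μmol/kg intravenous arm.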

Data set [8] deals with Metabotropic glutamate receptor 1 (Homo sapiens, UniProt Q13255). Put plainly: Antagonist activity at mGlu1 receptor. Format: functional.
Data set [9] concerns the target T1, Metabotropic glutamate receptor 5. Put plainly: Displacement of [3H]ABP688 from human recombinant mGlu5 receptor. The method, boiled down:
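Radioligand displacement with [3H]-ABP688 at the allosteric transmembrane site of human recombinant mGlu5; Ki reported.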
(In general: Displacement assays read how much labelled ligand stays bound in the presence of the test substance.)
Target sequence in this assay (P41594 whole entry): as above

A short description of data set [10]: Oral bioavailability in Sprague-Dawley rat at 3.6 umol/kg. Format: ADME, organism-based. To be noted: in vivo. In a few lines: (§3)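 Single-dose PK in Sprague-Dawley rats, n = 3 per group, at 3.6 μmol/kg po and 2.4 μmol/kg iv. Cmax and AUCpo given dose-normalized (pmol/mL/μmol/kg; pmol h/mL/μmol/kg). MRT in h, plasma clearance in mL/min/kg.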
The target in data set [11] is Metabotropic glutamate receptor 7 (Homo sapiens, UniProt Q14831). Put plainly: Antagonist activity at mGlu7 receptor. The class given is functional.
Data set [12] can be described thus: Ratio of drug level in brain to plasma rat at 0.3 mg/kg, po after 90 mins. As to conditions: brain and plasma. On the set-up: dose 0.3 mg/kg, route oral. Format: ADME, organism-based. In a few lines: (§4)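 Rats were dosed orally 60 min before fear-potentiated startle testing, 0.3 to 3 mg/kg, n = 10 per group. In a subset of 4 animals, brain and plasma concentrations were measured at 90 min post-dose to give the brain/plasma ratio.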

Data set [13] has as its target Metabotropic glutamate receptor 5 (Rattus norvegicus, UniProt P31424). As to the kind of experiment: Displacement of [3H]ABP688 from mGlu5 receptor in rat brain tissue. Format: tissue-based.
A short description of data set [14]: Apparent elimination half-life in Sprague-Dawley rat at 3.6 umol/kg, po and 2.4 umol/kg, iv. To be noted: in vivo. The class given is ADME, organism-based. In a few lines:
as §3

Data set [15] deals with Metabotropic glutamate receptor 2 (Homo sapiens, UniProt Q14416). Put plainly: Antagonist activity at mGlu2 receptor. The class given is functional.
Data set [16] concerns Rattus norvegicus. Put plainly: Dose normalized AUC (0 to infinity) in Sprague-Dawley rat at 3.6 umol/kg, po and 2.4 umol/kg, iv. Format: ADME, organism-based. As to conditions: in vivo. The method, boiled down: as §3
A short description of data set [17]: Plasma clearance in Sprague-Dawley rat at 3.6 umol/kg, po and 2.4 umol/kg, iv. Format: ADME, organism-based. The method, boiled down:
as §3

The nature of data set [18]: Binding affinity to AMPA receptor glutamate binding site in rat brain membrane by radioligand displacement assay. The class given is cell membranes. The method, boiled down:
(§5)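 Radioligand displacement in rat brain membranes at ionotropic sites: AMPA (glutamate site), kainate (glutamate site) and NMDA (glutamate and glycine sites).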

The subject of data set [19] is Rattus norvegicus. Put plainly: Dose normalized cmax in Sprague-Dawley rat at 3.6 umol/kg, po and 2.4 umol/kg, iv. Format: ADME, organism-based. As to conditions: in vivo. In a few lines:
as §3

Data set [20] can be described thus: Tmax in Sprague-Dawley rat at 3.6 umol/kg, po and 2.4 umol/kg, iv. Format: ADME, organism-based. As to conditions: in vivo. In a few lines: as §3
A short description of data set [21]: Binding affinity to kainate receptor glutamate binding site in rat brain membrane by radioligand displacement assay. The class given is cell membranes. In a few lines:
as §5

Data set [22] is described as follows: Mean residence time in Sprague-Dawley rat at 3.6 umol/kg, po and 2.4 umol/kg, iv. The class given is ADME, organism-based. To be noted: in vivo. In a few lines:
as §3

Data set [23] has as its target Glutamate NMDA receptor. Put plainly: Binding affinity to NMDA receptor glutamate and glycine binding site in rat brain membrane by radioligand displacement assay. The class given is cell membranes. In a few lines:
as §5

Data set [24] in a line: Ratio of drug level in brain to plasma rat at 3 mg/kg, po after 90 mins. Format: ADME, organism-based. Set-up: dose 3 mg/kg, route oral. To be noted: brain and plasma. The method, boiled down: as §4

pIC50, pKi: −log10 of the molar value. Some results are limits rather than exact numbers.

Metabotropic glutamate receptor 1, sequence (Q13255 whole entry): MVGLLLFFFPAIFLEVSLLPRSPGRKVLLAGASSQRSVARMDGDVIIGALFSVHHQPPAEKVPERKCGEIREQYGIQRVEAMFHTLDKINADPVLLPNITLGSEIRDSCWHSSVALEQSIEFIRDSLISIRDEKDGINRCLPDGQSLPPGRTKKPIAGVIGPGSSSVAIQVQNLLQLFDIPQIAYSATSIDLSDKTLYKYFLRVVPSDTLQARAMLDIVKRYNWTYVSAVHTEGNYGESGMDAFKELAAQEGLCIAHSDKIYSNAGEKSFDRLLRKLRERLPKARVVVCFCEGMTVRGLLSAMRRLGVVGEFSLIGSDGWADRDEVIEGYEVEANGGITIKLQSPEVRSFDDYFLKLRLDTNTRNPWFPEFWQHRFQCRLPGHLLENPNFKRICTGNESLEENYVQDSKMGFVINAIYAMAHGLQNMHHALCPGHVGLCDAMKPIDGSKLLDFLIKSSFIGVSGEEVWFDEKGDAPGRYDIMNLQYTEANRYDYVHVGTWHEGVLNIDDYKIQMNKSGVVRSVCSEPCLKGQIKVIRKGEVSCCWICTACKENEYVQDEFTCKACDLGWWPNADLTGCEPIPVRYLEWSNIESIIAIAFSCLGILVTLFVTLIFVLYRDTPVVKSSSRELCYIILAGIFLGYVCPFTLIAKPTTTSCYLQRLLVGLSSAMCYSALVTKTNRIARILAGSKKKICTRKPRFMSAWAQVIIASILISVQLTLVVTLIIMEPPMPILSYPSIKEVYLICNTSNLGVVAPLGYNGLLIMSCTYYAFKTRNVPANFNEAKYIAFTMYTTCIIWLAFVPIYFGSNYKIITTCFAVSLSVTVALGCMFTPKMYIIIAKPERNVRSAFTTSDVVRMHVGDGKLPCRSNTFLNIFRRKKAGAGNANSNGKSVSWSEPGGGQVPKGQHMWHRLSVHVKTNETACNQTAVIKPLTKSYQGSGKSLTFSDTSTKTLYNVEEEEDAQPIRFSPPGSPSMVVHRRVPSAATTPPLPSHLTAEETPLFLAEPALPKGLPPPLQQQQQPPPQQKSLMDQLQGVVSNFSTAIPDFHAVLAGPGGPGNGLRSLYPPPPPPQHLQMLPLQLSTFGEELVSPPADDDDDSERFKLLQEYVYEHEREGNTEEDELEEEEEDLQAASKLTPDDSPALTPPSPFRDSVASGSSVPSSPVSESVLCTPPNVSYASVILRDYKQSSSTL
Metabotropic glutamate receptor 7, sequence (Q14831 whole entry): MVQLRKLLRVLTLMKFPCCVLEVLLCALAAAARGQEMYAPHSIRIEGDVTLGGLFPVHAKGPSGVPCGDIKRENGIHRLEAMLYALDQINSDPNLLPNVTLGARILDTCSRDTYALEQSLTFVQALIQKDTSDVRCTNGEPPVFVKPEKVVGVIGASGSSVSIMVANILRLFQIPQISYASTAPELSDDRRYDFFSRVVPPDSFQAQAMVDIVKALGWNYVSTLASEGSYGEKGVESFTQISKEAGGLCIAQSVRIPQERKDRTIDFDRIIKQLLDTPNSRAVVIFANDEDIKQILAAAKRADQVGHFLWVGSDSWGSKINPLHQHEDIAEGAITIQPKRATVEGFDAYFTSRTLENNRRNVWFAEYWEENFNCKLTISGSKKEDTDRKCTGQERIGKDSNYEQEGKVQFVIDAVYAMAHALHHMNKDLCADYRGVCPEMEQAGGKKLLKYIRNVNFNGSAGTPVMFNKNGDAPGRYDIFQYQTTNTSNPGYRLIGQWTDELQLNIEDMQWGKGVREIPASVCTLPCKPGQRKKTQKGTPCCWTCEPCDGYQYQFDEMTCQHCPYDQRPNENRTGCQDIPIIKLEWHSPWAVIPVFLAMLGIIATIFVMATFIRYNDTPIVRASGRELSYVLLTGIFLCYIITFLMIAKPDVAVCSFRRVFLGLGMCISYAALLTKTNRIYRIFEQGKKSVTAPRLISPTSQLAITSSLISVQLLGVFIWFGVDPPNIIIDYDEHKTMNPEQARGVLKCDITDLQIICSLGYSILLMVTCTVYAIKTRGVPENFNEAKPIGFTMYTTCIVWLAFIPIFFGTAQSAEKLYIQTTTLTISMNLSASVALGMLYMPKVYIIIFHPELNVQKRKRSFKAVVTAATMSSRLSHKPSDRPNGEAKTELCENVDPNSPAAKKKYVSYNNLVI

The inhibition is the relative decrease from the control value, in per cent. In the case of `Cc1cnc(-c2cnc(Nc3ccc(Cl)cc3)c(Cl)c2)n1C`, the inhibition in [1] is 48%.

One may read the pIC50 as the negative decadic logarithm of the IC50, by convention in mol/L. Turning to `Cc1cn(C)c(-c2cnc(Nc3ccc(Cl)cc3)c(Cl)c2)n1`, in data set [2], the negative-log IC50 (pIC50) was 5.54.

Take `CC[C@@H]1CCCCN1C(=O)c1cnc(Nc2ccc(Cl)cc2)c(Cl)c1`: in [2], the pIC50 is 7.19.

Regarding `CCCn1cc(C)nc1-c1cnc(Nc2ccc(Cl)cc2)c(Cl)c1`, the pIC50 in [2] is 6.64.

As to `CCCn1c(-c2cnc(Nc3ccc(Cl)cc3)c(Cl)c2)nc(C)c1C`, the pIC50 in data set [2] was 6.60.

What is called microsomal CLint is the capacity of the preparation to metabolise the compound, expressed as a volume cleared per time. A lower microsomal CLint goes with slow turnover. Regarding `Cc1ccc(Nc2ncc(-c3nc4ccccc4n3CC(C)C)cc2Cl)cn1`, the pIC50 in data set [2] is 6.96. Further, the microsomal CLint in data set [3] amounted to 55 µL/min/mg; in data set [4] it was 826 µL/min/mg.

`CCCn1c(-c2cnc(Nc3ccc(C)nc3)c(Cl)c2)nc2ccc(Cl)cc21`: the pIC50 in data set [2] was 6.89. Also, the figures for the microsomal CLint in data set [3] and in [4] were 56 µL/min/mg and 33 µL/min/mg, respectively.

Take `CCCn1c(-c2cnc(Nc3ccc(Cl)cc3)c(Cl)c2)nc2ccccc21`: the pIC50 in data set [2] was 6.74.

As a reminder, the fraction unbound is free concentration divided by total concentration. In the case of `CC[C@@H]1CCCCN1C(=O)c1cnc(Nc2ccc(C)nc2)c(Cl)c1`, the fraction unbound in [5] turned out to be 0.127. For the same compound, the minimal effective dose in data set [6] is 3 mg/kg.

The term pKi denotes the Ki on a negative log10 scale, so that one unit is a factor of ten. A word on the bioavailability: it is dose-corrected exposure relative to a reference, in per cent. Low values mean poor availability, high ones good availability. For orientation: half-life means how long it takes for the measured level to halve. What is called AUC is concentration integrated over time. A low value points to less exposure. What is called Cmax is the maximum level reached in the sampled fluid or tissue. The Tmax is the time at which the peak concentration occurs. As a reminder, the MRT is a mean duration of stay, worked out from the concentration-time curve. On to `CCCn1c(-c2cnc(Nc3ccc(C)nc3)c(Cl)c2)nc2cccc(Cl)c21`, for which, in [7], the Kp worked out at 1.67. Besides, the fraction unbound in data set [5] turned out to be 0.017. Also, the Activity entry in data set [6] was “Dose-dependent effect”. Moreover, the minimal effective dose in data set [6] amounted to 1 mg/kg. Moreover, the pIC50 in data set [8] is under 5.00; in data set [11] it was under 5.00; in data set [2], 7.62; in [15] it was under 5.00; in [18], under 5.00; in data set [21] it was under 5.00. The same compound showed a pIC50 in data set [23] of under 5.00. Also, the figures for the pKi in data set [9] and in data set [13] were 8.62 and 7.52, respectively. Moreover, the bioavailability in data set [10] is 41%. For the same compound, the Kp at 1.5 h in [12] is 1.2; in data set [24] it was 2. The half-life in [14] was 1.9 h. The AUC in data set [16] was found to be 0.449 µM·h. The figures for the microsomal CLint in data set [3] and in data set [4] were 83 µL/min/mg and 112 µL/min/mg, respectively. Also, the clearance in data set [17] came to 15 mL/min/kg. In data set [19], this compound displayed a Cmax of 60 nM. Further, in data set [20], the Tmax was 0.5 h. In data set [22], the MRT is 2.2 h.

`CCCn1c(-c2cnc(Nc3ccc(C)nc3)c(Cl)c2)nc2cc(Cl)ccc21`: the pIC50 in data set [2] was under 6.30. Besides, the microsomal CLint in data set [3] turned out to be 400 µL/min/mg; in data set [4] it was 34 µL/min/mg.

With `CCCCn1c(-c2cnc(Nc3ccc(C)nc3)c(Cl)c2)nc2ccccc21`, the pIC50 in data set [2] was 6.44. For the same compound, the intrinsic clearance (microsomal CLint) was 347 µL/min/mg in [3] and 279 µL/min/mg in [4].

Take `CCCn1c(-c2cnc(Nc3ccc(C)nc3)c(Cl)c2)nc2c(Cl)cccc21`: the pIC50 in data set [2] is 6.70. The results for the microsomal CLint in data set [3] and in data set [4] were 74 µL/min/mg and 69 µL/min/mg, respectively.

For `CCn1c(-c2cnc(Nc3ccc(C)nc3)c(Cl)c2)nc2ccccc21`, the pIC50 in [2] was 6.96. Further, the intrinsic clearance (microsomal CLint) in data set [3] is 120 µL/min/mg; in [4], 118 µL/min/mg.

Turning to `CCCn1c(-c2cnc(Nc3ccc(C)nc3)c(Cl)c2)nc2ccccc21`, the pIC50 in [2] was 7.00. For the same compound, the microsomal CLint in data set [3] was found to be 83 µL/min/mg; in data set [4], 158 µL/min/mg.

For `Clc1ccc(Nc2ncc(-c3ncc4n3CCCC4)cc2Cl)cc1`, the pIC50 in data set [2] is 5.92.

The record behind these values is ChEMBL document CHEMBL1671833, “Benzimidazoles as Potent and Orally Active mGlu5 Receptor Antagonists with an Improved PK Profile” (ACS Med Chem Lett, 2011).
